Experimental data taken from ChEMBL document CHEMBL4477243, “Discovery and SAR of a novel series of potent, CNS penetrant M4 PAMs based on a non-enolizable ketone core: Challenges in disposition” (Bioorg Med Chem Lett, 2016).

Assays:
[1] = target: T1, Muscarinic acetylcholine receptor M4 (Homo sapiens, UniProt P08173); assay: Positive allosteric modulation activity at human M4 receptor expressed in CHO cells co-expressing Gqi5 protein assessed as potentiation of EC20 acetyl choline-induced response by calcium mobilization assay; type: functional, cell-based
T1 sequence (P08173 whole entry): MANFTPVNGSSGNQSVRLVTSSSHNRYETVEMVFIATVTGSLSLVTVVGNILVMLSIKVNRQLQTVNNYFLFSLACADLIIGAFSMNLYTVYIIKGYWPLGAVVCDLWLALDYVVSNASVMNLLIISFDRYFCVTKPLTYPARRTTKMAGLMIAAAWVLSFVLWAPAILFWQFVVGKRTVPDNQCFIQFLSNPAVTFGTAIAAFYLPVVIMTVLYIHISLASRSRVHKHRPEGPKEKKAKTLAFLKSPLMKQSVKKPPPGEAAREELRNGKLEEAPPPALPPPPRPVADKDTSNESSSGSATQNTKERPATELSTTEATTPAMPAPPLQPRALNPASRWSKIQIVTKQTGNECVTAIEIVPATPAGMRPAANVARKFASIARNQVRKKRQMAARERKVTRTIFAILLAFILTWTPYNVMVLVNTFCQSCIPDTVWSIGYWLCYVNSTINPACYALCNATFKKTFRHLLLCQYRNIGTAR
Method in brief: (§1)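 Calcium mobilization in CHO cells stably co-expressing human or rat M4 with the chimeric Gqi5 protein. Test compound given with a fixed EC20 concentration of acetylcholine. Potency reported as EC50; efficacy as % of the acetylcholine maximum. Means of three independent experiments, each in triplicate.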

[2] = target: T2, Muscarinic acetylcholine receptor M4 (Rattus norvegicus, UniProt P08485); assay: Positive allosteric modulation activity at rat M4 receptor expressed in CHO cells co-expressing Gqi5 protein assessed as potentiation of EC20 acetyl choline-induced response by calcium mobilization assay; type: functional, cell-based; details: read-out: EC50; method in brief: as §1
T2 sequence (P08485 whole entry): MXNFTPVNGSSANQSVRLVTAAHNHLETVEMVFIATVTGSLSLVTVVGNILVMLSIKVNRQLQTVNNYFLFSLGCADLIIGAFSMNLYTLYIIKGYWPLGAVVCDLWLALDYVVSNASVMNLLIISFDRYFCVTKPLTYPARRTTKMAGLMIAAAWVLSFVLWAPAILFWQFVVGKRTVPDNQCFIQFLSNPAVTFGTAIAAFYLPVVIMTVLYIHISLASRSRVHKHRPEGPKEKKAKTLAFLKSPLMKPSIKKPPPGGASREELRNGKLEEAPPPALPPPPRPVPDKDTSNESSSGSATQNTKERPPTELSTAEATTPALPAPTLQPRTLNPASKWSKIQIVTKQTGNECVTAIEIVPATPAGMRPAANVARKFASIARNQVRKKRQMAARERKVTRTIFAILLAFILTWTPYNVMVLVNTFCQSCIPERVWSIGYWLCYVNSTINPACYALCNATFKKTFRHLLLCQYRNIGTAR

[3] = target: T3, Muscarinic acetylcholine receptor M4 (Homo sapiens) (UniProt P08173); assay: Positive allosteric modulation activity at human M4 receptor expressed in CHO cells co-expressing Gqi5 protein assessed as potentiation of EC20 acetyl choline-induced response by calcium mobilization assay relative to acetylcholine; type: functional, cell-based; method in brief: as §1
T3 sequence (whole entry): T1 sequence (P08173 whole entry)

[4] = target: T4, Muscarinic acetylcholine receptor M4 (Rattus norvegicus) (UniProt P08485); assay: Positive allosteric modulation activity at rat M4 receptor expressed in CHO cells co-expressing Gqi5 protein assessed as potentiation of EC20 acetyl choline-induced response by calcium mobilization assay relative to acetylcholine; type: functional, cell-based; method in brief: as §1
T4 sequence (whole entry): T2 sequence (P08485 whole entry)

[5] = test system: Cytochrome P450; assay: Inhibition of Cytochrome P450 (unknown origin); type: ADME, protein assay; details: human
[6] = target: T5, Cytochrome P450 1A2 (Homo sapiens, UniProt P05177); assay: Inhibition of CYP1A2 (unknown origin); type: ADME
T5 sequence (P05177 whole entry): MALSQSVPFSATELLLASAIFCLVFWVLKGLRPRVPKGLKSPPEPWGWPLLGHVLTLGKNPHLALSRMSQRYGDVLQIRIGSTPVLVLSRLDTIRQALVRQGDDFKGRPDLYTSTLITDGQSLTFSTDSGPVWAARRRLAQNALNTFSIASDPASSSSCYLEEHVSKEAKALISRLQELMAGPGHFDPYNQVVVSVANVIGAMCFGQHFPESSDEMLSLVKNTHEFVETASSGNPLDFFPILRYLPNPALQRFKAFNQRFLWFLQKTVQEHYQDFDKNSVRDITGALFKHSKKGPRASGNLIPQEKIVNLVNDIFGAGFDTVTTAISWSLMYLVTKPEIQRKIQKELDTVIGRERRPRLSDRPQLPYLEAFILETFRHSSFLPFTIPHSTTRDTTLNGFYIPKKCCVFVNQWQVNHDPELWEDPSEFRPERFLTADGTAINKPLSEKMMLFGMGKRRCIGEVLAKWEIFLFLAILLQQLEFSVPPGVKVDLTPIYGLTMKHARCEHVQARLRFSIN

[7] = Fraction unbound in human plasma; type: ADME, cell-free
Method in brief: (§2)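 Plasma protein binding, reported as fraction unbound in rat and human plasma. Single experiment (n=1) run in triplicate.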

[8] = Fraction unbound in rat plasma; type: ADME, cell-free; method in brief: as §2
[9] = Ratio of drug level in Sprague-Dawley rat brain to plasma at 0.2 to 0.25 mg/kg, iv administered as cassette dose measured 0.25 hrs post dose; type: ADME, organism-based; details: brain and plasma
Method in brief: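 Male Sprague-Dawley rats (n=1) received an IV cassette dose of 0.20-0.25 mg/kg. Brain and plasma sampled 0.25 hr post-administration. Total brain:plasma partition coefficient (Kp) measured; unbound coefficient (Kp,uu) calculated.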

Structure (SMILES)	EC50 ([1]; read-out: EC50)	EC50 [2]	%max [3]	%max [4]	inhibition (INH) [5]	inhibition (INH) [6]	fraction unbound [7]	fraction unbound [8]	Kp at 0.25 h [9]	EC50 ([1]; read-out: pEC50 (converted))
Cc1nnc2sc(C(O)c3ccncc3)c(N)c2c1C (stereo not drawn)	> 10000 nM	> 10000 nM								
Nc1c(C(O)c2ccncc2)sc2nc(OCc3ccncc3)c3c(c12)CCC3 (stereo not drawn)	> 10000 nM	> 10000 nM								
Cc1cc(C)c2c(N)c(C(=O)c3ccccc3)sc2n1	891 nM	1500 nM	47%	46%	Not Active	Active	0.005 to 0.18	0.005 to 0.18	0.83 to 6.95	
Nc1c(C(=O)c2ccncc2)sc2nc(O)c3c(c12)CCCC3	37 nM	182 nM	63.8%	52.7%	Not Active	Active	0.005 to 0.18	0.005 to 0.18	0.83 to 6.95	75.9 nM
Cc1cc(C)c2c(N)c(C(=O)CCc3ccncc3)sc2n1	479 nM	540 nM	59.1%	67.9%					11	
Cc1nnc2sc(C(=O)c3ccncc3)c(N)c2c1C	891 nM	3550 nM	76%	68%	Not Active	Active	0.005 to 0.18	0.005 to 0.18		
COc1ccc(CCC(=O)c2sc3nnc(C)c(C)c3c2N)cc1F	380 nM	254 nM	69.1%	77.2%					11	
Cc1cc(C)c2c(N)c(C(=O)c3ccc(F)c(Cl)c3)sc2n1	240 nM	195 nM	45%	41%	Not Active	Active	0.005 to 0.18	0.005 to 0.18	0.83 to 6.95	
Cc1nc2sc(C(=O)c3ccccc3)c(N)c2c(C)c1Cl	372 nM	692 nM	45%	43%	Not Active	Active	0.005 to 0.18	0.005 to 0.18		
COc1ccc(C(O)c2sc3nc(C)cc(C)c3c2N)cc1 (stereo not drawn)	> 10000 nM	> 10000 nM								
Cc1nnc2sc(C(O)c3ccccc3)c(N)c2c1C (stereo not drawn)	> 10000 nM	> 10000 nM								
Nc1c(C(O)c2ccncc2)sc2nc(O)c3c(c12)CCCC3 (stereo not drawn)	> 10000 nM	> 10000 nM								
Cc1nnc2sc(C(O)c3ccc(F)cc3F)c(N)c2c1C (stereo not drawn)	> 10000 nM	> 10000 nM								
COc1ccc(C(=O)c2sc3nnc(C)c(C)c3c2N)cc1	646 nM	1450 nM	63%	70%	Not Active	Active	0.005 to 0.18	0.005 to 0.18	0.83 to 6.95	
Cc1nc2sc(C(=O)c3cccnc3)c(N)c2c(C)c1Cl	105 nM	417 nM	74%	95%	Not Active	Active	0.005 to 0.18	0.005 to 0.18	0.83 to 6.95	
Cc1nc2sc(C(O)c3cccnc3)c(N)c2c(C)c1Cl (stereo not drawn)	> 10000 nM	> 10000 nM								
Cc1nc2sc(C(O)c3ccccc3)c(N)c2c(C)c1Cl (stereo not drawn)	> 10000 nM	> 10000 nM								
Cc1cc(C)c2c(N)c(C(O)c3ccccc3)sc2n1 (stereo not drawn)	> 10000 nM	> 10000 nM								
Cc1cc(C)c2c(N)c(C(O)c3ccc(F)c(Cl)c3)sc2n1 (stereo not drawn)	> 10000 nM	> 10000 nM								
Cc1nnc2sc(C(=O)c3ccccc3)c(N)c2c1C	102 nM	166 nM	76%	67%	Not Active	Active	0.005 to 0.18	0.005 to 0.18		
Nc1c(C(=O)c2ccncc2)sc2nc(OCCN3CCOCC3)c3c(c12)CCC3	76 nM	417 nM			Not Active	Active	0.005 to 0.18	0.005 to 0.18		
Cc1nnc2sc(C(O)c3cccnc3)c(N)c2c1C (stereo not drawn)	> 10000 nM	> 10000 nM								
COc1ccc(C(O)c2sc3nnc(C)c(C)c3c2N)cc1 (stereo not drawn)	> 10000 nM	> 10000 nM								
Nc1c(C(=O)c2ccncc2)sc2nc(OCc3ccncc3)c3c(c12)CCC3	295 nM	1230 nM			Not Active	Active	0.005 to 0.18	0.005 to 0.18	0.83 to 6.95	
Nc1c(C(O)c2ccncc2)sc2nc(OCCN3CCOCC3)c3c(c12)CCC3 (stereo not drawn)	> 10000 nM	> 10000 nM								
Cc1cc(C)c2c(N)c(C(O)c3ccc(F)cc3F)sc2n1 (stereo not drawn)	> 10000 nM	> 10000 nM								
Cc1cc(C)c2c(N)c(C(O)c3ccc(O)cc3)sc2n1 (stereo not drawn)	> 10000 nM	> 10000 nM								
